The text below walks through data of ChEMBL document CHEMBL5252546, “Salutaxel, a Conjugate of Docetaxel and a Muramyl Dipeptide (MDP) Analogue, Acts as Multifunctional Prodrug That Inhibits Tumor Growth and Metastasis” (J Med Chem, 2018).

Each structure is given as a SMILES string. The source made the active and inactive calls. The rule behind the calls is not given here.

Data set [1] is described as follows: Cmax in mouse tumor implanted with mouse 4T1 cells at 5.7 mg/kg,iv measured upto 72 hrs. Further details: time < 72 hrs, dose 5.7 mg/kg, route iv. In kind it is ADME, organism-based, Neoplasm.
Data set [2] in a line: in vivo. The note with it: mouse, plasma, iv, 5.7 mg/kg.
Data set [3] can be described thus: Cmax in rat at 4 mg/kg,iv measured upto 24 hrs. In kind it is ADME, organism-based. Further details: dose 4 mg/kg, time < 24 hrs, route iv. The conditions noted are these: in vivo. A digest of the protocol: (§1)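 Rats were given a single iv injection at 2, 4 or 8 mg/kg. Plasma parent drug and released docetaxel were followed over time. Cmax, Tmax, AUC, MRT, t1/2, CL and Vss were reported for males, females and all animals combined.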

In data set [4] the test system is HT-29. Kind of data set: Antiproliferative activity against human HT-29 cells assessed inhibition of cell growth incubated for 72 hrs by SRB assay. In kind it is functional, cell-based. The note with it: HT-29, 72 h.
The test system of data set [5] is 4T1. As to the kind of experiment: Antitumor activity against mouse 4T1 cells xenografted with BALB/c mouse assessed as decrease in lung metastasis at 10 mg/kg,iv administrated once per week for 4 weeks. In kind it is functional, organism-based. The procedure, abridged:
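4T1 cells injected into the mammary fat pad of BALB/c mice; iv saline vehicle or 5, 10 or 20 mg/kg once weekly for 4 weeks; body weight, tumour volume, tumour weight, lung metastatic nodule count and metastasis score recorded; n = 10, mean ± SEM, ANOVA and Student's t test.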

In data set [6] the test system is 4T1. As to the kind of experiment: Synergistic antitumor activity against mouse 4T1 cells xenografted with BALB/c mouse assessed as decrease in lung metastasis at 10 mg/kg,iv administrated in combination with doxorubicin once per week for 4 weeks. In kind it is functional, organism-based.
Data set [7] deals with 4T1. Kind of data set: Antitumor activity against mouse 4T1 cells implanted in BALB/c mouse assessed as increase in spleen NOD1 expression level at 5 to 20 mg/kg,iv administrated once per week for 4 weeks by western blot assay. The conditions noted are these: dose 5-20 mg/kg. In kind it is functional, organism-based. The procedure, abridged: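 4T1 fat-pad model in BALB/c mice, iv once weekly for 4 weeks; MMP9, MMP2 and NOD1 in spleen, lung and tumour by western blot, β-actin loading control; bands averaged over five mice per group, representative of two independent experiments.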
For orientation: In western blotting, separated proteins are transferred to a membrane and probed.

Data set [8] is described as follows: MRT (0 to infinity) in rat at 2 mg/kg,iv measured upto 24 hrs. In kind it is ADME, organism-based. The note with it: in vivo.
Data set [9] is described as follows: Toxicity in Beagle dog assessed as facial swelling at 3 to 18 mg/kg,iv measured upto 24 hrs. The note with it: in vivo, dose 3-18 mg/kg. In kind it is organism-based, Canis lupus familiaris.
The nature of data set [10]: MRT (0 to infinity) in male Beagle dog at 4 mg/kg,iv measured upto 24 hrs. In kind it is ADME, organism-based, Canis lupus familiaris. The note with it: in vivo.
Data set [11] is described as follows: Chronic toxicity in male Sprague-Dawley rat at 2 to 8 mg/kg,iv administered once per week for 30 days. The conditions noted are these: in vivo, 720 h, dose 2-8 mg/kg, time 30 day. In kind it is organism-based. A digest of the protocol:
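Long-term toxicity: rats given iv 2, 4 or 8 mg/kg and dogs 3, 6 or 18 mg/kg once weekly over 30 days; toxicokinetics recorded; highest non-severely toxic dose determined by sex.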

Data set [12] addresses Cytochrome P450 1A (Homo sapiens, UniProt P04798+P05177). Kind of data set: Inhibition of CYP1A in human liver microsomes using probe substrate at 0.1 to 100 uM in presence of NADPH. In kind it is ADME, Microsome. The conditions noted are these: dose 0.1-100 µM. In general terms: Microsomes from liver hold many membrane-bound enzymes, among them those of drug oxidation.
The nature of data set [13]: Prodrug conversion in mouse plasma implanted with mouse 4T1 cells assessed as Tmax of docetaxel at 4 mg/kg,iv measured upto 72 hrs. In kind it is ADME, organism-based. The conditions noted are these: in vivo.
Data set [14] is described as follows: AUC (0-infinity) in Beagle dog at 1 mg/kg,iv measured upto 24 hrs. Details: dose 1 mg/kg, time < 24 hrs, route iv. In kind it is ADME, organism-based, Canis lupus familiaris. The note with it: in vivo. The procedure, abridged: (§2)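 Single iv dose: rats 2, 4 or 8 mg/kg by intravenous injection; Beagle dogs 1, 2 or 4 mg/kg by intravenous infusion. Plasma concentration–time data were analysed by sex and pooled. Reported parameters: Cmax, Tmax, AUC0−t, AUC0−∞, MRT0−∞, t1/2, CL, Vss, given as mean ± SD.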

The nature of data set [15]: Drug metabolism in rat plasma assessed as metabolite MDA-205 formation at 4 mg/kg,iv measured after 24 hrs. In kind it is ADME, organism-based. The note with it: in vivo.
A short description of data set [16]: AUC (0-t) in male Beagle dog at 2 mg/kg,iv measured upto 24 hrs. In kind it is ADME, organism-based, Canis lupus familiaris. Details: dose 2 mg/kg, time < 24 hrs, route iv. The note with it: in vivo. A digest of the protocol:
as §2

Data set [17] can be described thus: MRT (0 to infinity) in male rat at 4 mg/kg,iv measured upto 24 hrs. In kind it is ADME, organism-based. The conditions noted are these: in vivo.
Data set [18] can be described thus: Prodrug conversion in mouse tumor implanted with mouse 4T1 cells assessed as Tmax of docetaxel at 4 mg/kg,iv measured upto 72 hrs. In kind it is ADME, organism-based, Neoplasm. The conditions noted are these: in vivo.
Data set [19] in a line: Clearance in rat at 2 mg/kg,iv measured upto 24 hrs. In kind it is ADME, organism-based. The note with it: in vivo. The procedure, abridged: as §1
Data set [20] can be described thus: Toxicity in Beagle dog assessed as decrease in blood pressure at 1 to 4 mg/kg,iv measured after 1 to 4 hrs. In kind it is organism-based, Canis lupus familiaris. The note with it: in vivo, dose lower 1 mg/kg, time lower 1 hrs, dose upper 4 mg/kg, time upper 4 hrs.
A short description of data set [21]: AUC (0-t) in Beagle dog at 2 mg/kg,iv measured upto 24 hrs. In kind it is ADME, organism-based, Canis lupus familiaris. Details: time < 24 hrs, dose 2 mg/kg, route iv. The conditions noted are these: in vivo. The procedure, abridged:
as §2

Data set [22] can be described thus: Stability in dog plasma assessed as compound remaining at 1 uM incubated for 6 hrs. In kind it is ADME, cell-free, Canis lupus familiaris.
The test system of data set [23] is 4T1. Kind of data set: Antitumor activity against mouse 4T1 cells implanted in BALB/c mouse assessed as decrease in neutrophil in peripheral blood at 20 mg/kg,iv administrated qd for 2 days by blood smear staining microscopic analysis. The conditions noted are these: time 2.0 day. In kind it is functional, organism-based. The procedure, abridged: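 Day 19 after 4T1 implantation, mice randomised into five groups; iv vehicle or 20 mg/kg plus ip C12-iE-DAP (50 μg/mouse) and MDP (100 μg/mouse) once daily for 2 days; blood taken 6 h later; neutrophils/leukocytes counted on stained blood smears at 1000× light microscopy.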

The nature of data set [24]: Prodrug conversion in mouse plasma implanted with mouse 4T1 cells assessed as Cmax of docetaxel at 4 mg/kg,iv measured upto 72 hrs. In kind it is ADME, organism-based. Details: dose 4 mg/kg, time < 72 hrs, route iv. The conditions noted are these: in vivo.

For orientation: Cmax means the peak of the concentration-time curve. What is called AUC(0-t) is the area under the concentration-time curve up to a stated or last time point. The low end stands for low exposure, the high end for high exposure. In data set [1], `CC(=O)O[C@@]12CO[C@@H]1C[C@H](O)[C@@]1(C)C(=O)[C@H](O)C3=C(C)[C@@H](OC(=O)[C@H](O)[C@@H](NC(=O)OC(C)(C)C)c4ccccc4)C[C@@](O)([C@@H](OC(=O)c4ccccc4)[C@H]21)C3(C)C` [DOCETAXEL ANHYDROUS] returned a Cmax of 0.95 µM. The exposure AUC(0-t) at 72 h in data set [2] is 2.24 µM·h.

By IC50 is commonly meant the concentration at which inhibition is half-maximal. A low value points to inhibition by little substance. Usually MRT inf stands for the average time that molecules of a dose stay in the body. In general, Tmax refers to the time at which the peak concentration occurs. A word on the AUC(0-inf): it is the area under the concentration-time curve extrapolated to infinity. The low end stands for low exposure, the high end for high exposure. What is called clearance is the volume of plasma or blood freed of the substance per unit of time. Lower therefore signals a low capacity for elimination. As for `CC(=O)O[C@@]12CO[C@@H]1C[C@H](O)[C@@]1(C)C(=O)[C@H](O)C3=C(C)[C@@H](OC(=O)[C@H](OC(=O)CCC(=O)NCCCC[C@H](NC(=O)CC[C@@H](NC(=O)[C@H](C)NC(=O)/C=C/c4ccc(F)cc4Cl)C(N)=O)C(=O)O)[C@@H](NC(=O)OC(C)(C)C)c4ccccc4)C[C@@](O)([C@@H](OC(=O)c4ccccc4)[C@H]21)C3(C)C`, the peak concentration (Cmax) in [3] amounted to 34200 ng/mL; in data set [24], 43.3 µM. Also, in data set [4], the IC50 was determined as 16.3 nM. The outcome in [5], in [6], in [7] and in [23] was Active. The MRT inf in data set [8] turned out to be 11.3 min; in [10], 16.5 min; in data set [17] it was 22.5 min. The Activity result was “Toxic” in data set [9], “Toxic” in data set [11] and “Non-Toxic” in data set [20]. In addition, the “inhibition (INH)” value in data set [12] was “Not Active”. Further, the Tmax in data set [13] is 1.8 min; in data set [18] it was 30 min. The molecule further showed an AUC(0-inf) in [14] of 1640 ng·h/mL. The Drug metabolism result in data set [15] is “Metabolite_Detected”. Also, the area under the curve AUC(0-t) at 24 h in [16] stood at 4840 ng·h/mL; in data set [21] it was 5900 ng·h/mL. Moreover, the clearance in [19] worked out at 6.66 mL/min/kg. For the same molecule, the Stability entry in [22] is listed as “Stable”.
